Laboratory results from ChEMBL document CHEMBL4680100, “Revisiting the SAR of the Antischistosomal Aryl Hydantoin (Ro 13-3978)” (J Med Chem, 2016).
Converted amounts (≈) assume the structure as drawn.

Assays:
[1] = Intrinsic clearance in mouse liver microsome in presence of NADPH-regenerating system incubated over 60 mins by LC-MS analysis; conditions: microsomes, 1 h
[2] = Kinetic solubility of the compound in 0.01 M HCl at pH 2 by nephelometry; format: physicochemical; conditions: read-out: Kinetic_solubility
Schistosoma mansoni [3] = assay: Antischistosomal activity against Schistosoma mansoni infected in NMRI mouse assessed as reduction in total worm burden at 100 mg/kg, po administered as single dose starting on day 49 post-infection and measured at 28 days post treatment relative to control; format: functional; parameters: scale not given: the % may be the effect or the level left; conditions: time 28 day
In short: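 S. mansoni-infected NMRI mice treated on day 49 post-infection with a single oral dose, dissolved or suspended in 7% v/v Tween 80, 3% v/v ethanol (10 mL/kg), five mice per group. Sacrificed and dissected 28 d post-treatment; worms counted to give total worm burden reduction versus untreated controls. Kruskal–Wallis test on medians, treatment versus control.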

Androgen receptor [4] = target: T1, Androgen receptor (Homo sapiens, UniProt P10275)
T1 sequence (P10275 whole entry): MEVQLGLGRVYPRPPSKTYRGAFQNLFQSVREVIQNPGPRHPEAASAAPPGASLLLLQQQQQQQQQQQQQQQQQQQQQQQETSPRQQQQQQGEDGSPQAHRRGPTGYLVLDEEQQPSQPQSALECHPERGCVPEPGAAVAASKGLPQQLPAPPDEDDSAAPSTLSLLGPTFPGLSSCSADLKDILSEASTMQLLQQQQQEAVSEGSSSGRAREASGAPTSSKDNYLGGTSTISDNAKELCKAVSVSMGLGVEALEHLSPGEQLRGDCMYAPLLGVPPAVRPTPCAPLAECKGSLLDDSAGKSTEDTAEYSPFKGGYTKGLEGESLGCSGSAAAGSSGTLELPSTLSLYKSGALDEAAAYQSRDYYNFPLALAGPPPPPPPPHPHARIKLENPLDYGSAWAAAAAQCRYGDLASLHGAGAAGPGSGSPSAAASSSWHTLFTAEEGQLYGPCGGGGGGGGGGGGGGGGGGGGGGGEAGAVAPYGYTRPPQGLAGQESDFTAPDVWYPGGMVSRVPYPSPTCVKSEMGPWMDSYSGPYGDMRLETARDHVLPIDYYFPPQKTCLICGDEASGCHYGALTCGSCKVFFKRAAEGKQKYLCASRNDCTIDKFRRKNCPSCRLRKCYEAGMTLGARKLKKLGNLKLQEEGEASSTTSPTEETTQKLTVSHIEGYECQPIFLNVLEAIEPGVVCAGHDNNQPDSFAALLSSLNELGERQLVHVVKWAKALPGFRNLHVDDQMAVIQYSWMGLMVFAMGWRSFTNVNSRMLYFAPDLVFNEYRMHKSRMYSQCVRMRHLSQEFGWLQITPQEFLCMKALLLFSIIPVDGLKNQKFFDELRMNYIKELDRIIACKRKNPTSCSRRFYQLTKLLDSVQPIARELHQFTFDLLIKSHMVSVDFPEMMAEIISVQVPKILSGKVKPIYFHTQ

[5] = Tmax in male Swiss mouse at 100 mg/kg, po administered via gavage measured upto 48 hrs postdose by LC-MS analysis; format: ADME, organism-based; conditions: in vivo
In short: (§1)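 Nonfasted male Swiss outbred mice (25–33 g, 7 per compound, fed ad libitum) were gavaged once at 10 mL/kg. Vehicle was 7% v/v Tween 80, 3% v/v ethanol in water, dosed within 1 h of preparation. Blood was drawn 0.25–48 h postdose (n = 2 per time point) into heparin with stabilizer, and plasma was quantified by LCMS. Noncompartmental analysis.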

L6 = assay: Cytotoxicity against rat L6 cells assessed as reduction in cell viability at up to 30 uM; format: cell-based
[6] = Octanol/water partition coefficient, logD of the compound at pH 7.4 by HPLC analysis
[7] = Intrinsic clearance in human liver microsome in presence of NADPH-regenerating system incubated over 60 mins by LC-MS analysis; conditions: microsomes, 1 h
[8] = Kinetic solubility of compound at pH 6.5 phosphate buffer by nephelometry; format: physicochemical; conditions: read-out: Kinetic_solubility
[9] = Cmax in male Swiss mouse at 100 mg/kg, po administered via gavage measured upto 48 hrs postdose by LC-MS analysis; format: ADME, organism-based; parameters: route oral, dose 100 mg/kg, time <=48; conditions: in vivo; in short: as §1
[10] = AUC (0 to last) in male Swiss mouse at 100 mg/kg, po administered via gavage measured upto 48 hrs postdose by LC-MS analysis; format: ADME, organism-based; parameters: route oral, dose 100 mg/kg, time <=48; conditions: in vivo
Albumin = Albumin (Homo sapiens, UniProt P02768); assay: Protein binding in immobilized human serum albumin by HPLC analysis; format: ADME; conditions: isolated protein
Albumin, sequence (P02768 whole entry): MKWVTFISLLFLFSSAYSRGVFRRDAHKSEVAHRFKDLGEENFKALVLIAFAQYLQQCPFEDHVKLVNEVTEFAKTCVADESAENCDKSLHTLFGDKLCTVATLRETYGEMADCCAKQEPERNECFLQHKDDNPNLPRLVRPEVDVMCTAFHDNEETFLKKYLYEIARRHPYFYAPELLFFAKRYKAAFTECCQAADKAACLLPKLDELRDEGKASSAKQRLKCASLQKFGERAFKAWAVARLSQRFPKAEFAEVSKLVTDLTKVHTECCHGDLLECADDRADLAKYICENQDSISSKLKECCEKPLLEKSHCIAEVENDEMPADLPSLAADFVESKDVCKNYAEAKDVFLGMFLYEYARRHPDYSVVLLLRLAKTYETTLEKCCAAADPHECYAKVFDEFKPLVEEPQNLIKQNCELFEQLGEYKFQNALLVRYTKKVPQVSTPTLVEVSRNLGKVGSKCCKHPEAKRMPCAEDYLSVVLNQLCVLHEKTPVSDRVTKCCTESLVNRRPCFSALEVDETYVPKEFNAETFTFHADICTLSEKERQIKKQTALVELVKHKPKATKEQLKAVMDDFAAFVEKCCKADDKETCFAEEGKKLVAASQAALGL
In short: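 Binding estimated from gradient HPLC retention on a human albumin column, correlated against standard compounds of known protein binding.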

Schistosoma mansoni [11] = assay: Antischistosomal activity against Schistosoma mansoni infected in mouse assessed as effective dose causing reduction in worm burden; format: functional
Schistosoma mansoni [12] = assay: Antischistosomal activity against adult Schistosoma mansoni cercariae infected in mouse assessed as effective dose causing reduction in worm burden; format: functional
Schistosoma mansoni [13] = assay: Antischistosomal activity against juvenile Schistosoma mansoni cercariae infected in mouse assessed as effective dose causing reduction in worm burden; format: functional
Androgen receptor [14] = target: T1, Androgen receptor; conditions: lapc4

Row | Compound | CLH [1] [µL/min/mg] | solubility kinetic [2] [µg/mL] | Activity (Schistosoma mansoni [3]) [%] | IC50 (Androgen receptor [4]) [µM] | Tmax [5] [h] | Activity (L6) | logD [6] | CLH [7] [µL/min/mg] | solubility kinetic [8] [µg/mL] | Cmax [9] [µM] | AUClast [10] [µM·h] | PPB (Albumin) [%] | ED50 (Schistosoma mansoni [11]) [mg/kg] | ED50 (Schistosoma mansoni [12]) [mg/kg] | ED50 (Schistosoma mansoni [13]) [mg/kg] | IC50 (Androgen receptor [14])
1 | CN(C)C(=O)c1cc(N2C(=O)NC(C)(C)C2=O)ccc1F | < 7 | > 100 | 30 | 9.1 | 1 | Non-Toxic | 0.9 | < 7 | > 100 | 488 | 1360 | 5.9 |  |  |  | 
2 | COC(=O)C(C)(C)NC(=O)Nc1ccc(F)c(C(F)(F)F)c1 |  |  |  |  |  |  |  |  |  |  |  |  | 62 |  |  | 
3 | CCN1C(=O)N(c2ccc(F)c(C(F)(F)F)c2)C(=O)C1(C)C | 32 | 50 (≈ 157 µM) | 98 | 0.14 | 1 | Non-Toxic | 3.5 | 30 | 25 (≈ 78.5 µM) | 11.1 | 103 | 49.3 |  |  |  | 
4 | CN1C(=O)N(c2ccc(F)c(C(F)(F)F)c2)C(=O)C1(C)C | 65 | 50 (≈ 164 µM) | 93 | 1.3 | 1 | Non-Toxic | 3.2 | 16 | 50 (≈ 164 µM) |  |  | 40.9 |  |  |  | 
5 | CC1(C)NC(=O)N(c2ccc(F)c(C(F)F)c2)C1=O | < 7 | > 100 | 94 | ≥ 10 | 3 | Non-Toxic | 2.2 | < 7 | > 100 | 112 | 3190 | 20.4 |  |  |  | 
6 | Cc1ccc(N2C(=O)NC(C)(C)C2=O)cc1C(F)(F)F | 16 | > 100 | 4.8 | > 10 |  | Non-Toxic | 2.8 | < 7 | > 100 |  |  | 64.8 |  |  |  | 
7 | CC1(C)NC(=O)N(Cc2ccc(F)c(C(F)(F)F)c2)C1=O | 11 | 50 (≈ 164 µM) | 56 | 4.2 |  | Non-Toxic | 2.9 | 17 | > 100 |  |  | 82.1 |  |  |  | 
8 | CC1(C)NC(=O)N(c2cccnc2)C1=O | < 7 | > 100 | 38 | 9.6 |  | Non-Toxic | 0.2 | < 7 | > 100 |  |  | 6.6 |  |  |  | 
9 | CC1(C)NC(=O)N(c2ccc(F)c(C(F)(F)F)c2)C1=O | < 7 | > 100 | 95 | 4.4 |  | Non-Toxic | 2.7 | 8 | > 100 | 124 | 2740 | 52.1 |  | 15 | 140 | 
10 | CC1(C)C(=O)N(c2ccc(F)c(C(F)(F)F)c2)C(=O)N1CC(N)=O | < 7 | 50 (≈ 144 µM) | 25 |  |  | Non-Toxic | 2.2 | < 7 | 50 (≈ 144 µM) |  |  | 20.3 |  |  |  | Not Active
11 | O=C1NC2(CCCC2)C(=O)N1c1ccc(F)c(C(F)(F)F)c1 | 93 | 50 (≈ 158 µM) | 61 | 0.99 | 1 | Non-Toxic | 3.2 | 33 | 50 (≈ 158 µM) | 15 | 106 | 70.4 |  |  |  | 
12 | CC1(C)NC(=O)N(c2ccc(C(F)(F)F)nc2)C1=O | < 7 | > 100 | 0 | > 10 |  | Non-Toxic | 1.8 | < 7 | > 100 |  |  | 18.3 |  |  |  | 
13 | CC1(C)NC(=O)N(c2ccnc(C(F)(F)F)c2)C1=O | < 7 | > 100 | 100 | 4.5 | 7 | Non-Toxic | 1.9 | < 7 | > 100 | 155 | 6480 | 22.7 |  |  |  | 
